In brackets after ≈: the same amount, converted by molar mass. Like-named read-outs stand apart in the source and are kept apart here. Ends that are not written are not given here.
What was measured:
[1] = system: Acinetobacter baumannii B28‐16; test: Broth microdilution MIC, A. baumannii B28-16; assay type: cell-based; settings: TSB, 37 °C, 18–20 h
In short: (§1)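 Log-phase cultures (OD600 ≈ 0.5) grown in tryptic soy broth were diluted to 0.001 OD and added to serially diluted test compound. Peptide stocks were freshly made in autoclaved water and quantitated by UV. Plates were incubated at 37 °C for 18–20 h and read at 630 nm for growth.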

[2] = system: Pseudomonas aeruginosa E411‐17; test: Broth microdilution MIC, P. aeruginosa E411-17; assay type: cell-based; settings: TSB, 37 °C, 18–20 h
In short: as §1

S. aureus USA400 = test: Antibacterial assay, S. aureus clinical strain USA400; assay type: cell-based, Staphylococcus aureus; settings: broth microdilution, TSB
In short: as §1

Escherichia coli E423‐17 = test: Broth microdilution MIC, E. coli E423-17; assay type: cell-based; settings: TSB, 37 °C, 18–20 h
In short: as §1

S. aureus Mu50 = test: Antibacterial assay, S. aureus clinical strain Mu50; assay type: cell-based, Staphylococcus aureus; settings: broth microdilution, TSB
In short: as §1

[3] = system: Staphylococcus aureus USA300 LAC; test: Broth microdilution MIC, S. aureus USA300 LAC; assay type: cell-based; settings: for MIC, S. aureus clinical strain USA300: Table 5, broth microdilution; for Antibacterial minimal inhibitory concentration, Staphylococcus aureus USA300 LAC: broth microdilution, 37 °C, 18–20 h, read at 630 nm; for MIC: Staphylococcus aureus
In short: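 Broth microdilution was run in tryptic soy broth. Log-phase USA300 LAC (OD600 ≈ 0.5) was diluted to 0.001 OD over serially diluted test compound, incubated 18–20 h at 37 °C and read at 630 nm. For medium effects the broth was adjusted to pH 5.5, 6.8, 7.4 or 8.0, brought to 100 mM NaCl, or supplemented with 1, 5 or 10% human serum.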

[4] = system: Staphylococcus epidermidis 1457; test: Broth microdilution MIC, S. epidermidis 1457; assay type: cell-based; settings: TSB, 37 °C, 18–20 h
In short: as §1

[5] = system: Klebsiella pneumoniae E406‐17; test: Broth microdilution MIC, K. pneumoniae E406-17; assay type: cell-based; settings: TSB, 37 °C, 18–20 h
In short: as §1

S. aureus Newman = test: Antibacterial assay, S. aureus clinical strain Newman; assay type: cell-based, Staphylococcus aureus; settings: broth microdilution, TSB
In short: as §1

S. aureus USA200 = test: Antibacterial assay, S. aureus clinical strain USA200; assay type: cell-based, Staphylococcus aureus; settings: broth microdilution, TSB
In short: as §1

[6] = system: S. aureus USA300 membranes; test: Membrane permeabilization; assay type: cell-based, Staphylococcus aureus; settings: in PBS, 4 × MIC (YZ103 16 μM, YZ105 4 μM, nafcillin 2 μM, linezolid 16 μM, LL‐37 16 μM), 20 μM propidium iodide, 37 °C
S. aureus USA300 = test: Killing kinetics of exponential bacteria; assay type: cell-based, Staphylococcus aureus; settings: 4 × MIC (YZ105 4 uM, nafcillin 2 μM, linezolid 16 μM), 2 h, exponential phase bacteria, colony counting
[7] = system: S. aureus USA300 membrane potential; test: Membrane depolarization; assay type: cell-based, Staphylococcus aureus; settings: DiBAC4(3) 500 nM; YZ105 8 μM, nafcillin 4 μM, linezolid 32 μM; Triton X‐100 positive control
In short: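 USA300 was grown in TSB to exponential phase, washed twice with PBS, and resuspended in PBS with 25 mM glucose (15 min, 37 °C). DiBAC4(3) was added to 500 nM. Baseline fluorescence (ex 485/em 520 nm) was read for 20 min. Test compound was then added and reading continued for 40 min, with Triton X-100 as positive control.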

[8] = system: S. aureus USA300 LAC biofilms; test: Effect on 24 h preformed biofilms; assay type: cell-based, Staphylococcus aureus
In short: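 Biofilms were formed for 24 h at 37 °C from exponential-phase USA300 LAC. After PBS washes they were exposed to test compound in fresh TSB for 24 h at 37 °C. Following further washes, viable cells were measured by XTT (2 h, 37 °C, A450, blank of medium plus XTT). Results are given as % growth relative to untreated (100%), with water-treated and uninoculated controls; mean ± SD, p < 0.05.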

[9] = system: Nafcillin‐resistant S. aureus USA300; test: Antibacterial assay, nafcillin-resistant S. aureus USA300; assay type: cell-based, Staphylococcus aureus
In short: as §1

[10] = system: Gram‐positive and Gram‐negative bacteria; settings: G+ = Gram‐positive bacteria; cited from earlier work
[11] = system: Gram‐positive pathogens (S. aureus, Enterococcus faecalis, Streptococcus spp., Bacillus anthracis, Clostridioides difficile, Propionibacterium acnes, Mycobacter); settings: cited from earlier work
[12] = USA300, pH 5.5, read-out: MIC against S. aureus USA300, pH 5.5
[13] = USA300, pH 6.8, read-out: MIC against S. aureus USA300, pH 6.8
[14] = USA300, pH 7.4, read-out: MIC against S. aureus USA300, pH 7.4
[15] = USA300, pH 8, read-out: MIC against S. aureus USA300, pH 8
[16] = USA300, read-out: MIC against S. aureus USA300, 100 mM NaCl

CC[C@H](C)[C@H](NC(=O)[C@H](CCCNC(=N)N)NC(=O)[C@H](C)NC(=O)[C@@H](NC(=O)[C@H](CO)NC(=O)[C@@H](NC(=O)[C@@H](NC(=O)[C@H](CCC(N)=O)NC(=O)[C@H](CO)NC(=O)[C@@H](NC(=O)[C@@H](N)Cc1ccccc1)[C@@H](C)CC)[C@@H](C)CC)[C@@H](C)CC)[C@@H](C)O)C(N)=O [YZ103]
Antibacterial minimal inhibitory concentration, Acinetobacter baumannii B28‐16 [1]: >16 µM | Antibacterial minimal inhibitory concentration, Pseudomonas aeruginosa E411‐17 [2]: >16 µM | MIC, S. aureus clinical strain USA400 (S. aureus USA400): >32 µM | Antibacterial minimal inhibitory concentration, Escherichia coli E423‐17 (Escherichia coli E423‐17): >16 µM | MIC, S. aureus clinical strain Mu 50 (S. aureus Mu50): >32 µM | MIC, S. aureus clinical strain USA300 ([3]; TSB): >32 µM | Antibacterial minimal inhibitory concentration, Staphylococcus aureus USA300 LAC ([3]; TSB): >16 µM | Antibacterial minimal inhibitory concentration, Staphylococcus epidermidis 1457 [4]: >16 µM | Antibacterial minimal inhibitory concentration, Klebsiella pneumoniae E406‐17 [5]: >16 µM | MIC, S. aureus clinical strain Newman (S. aureus Newman): >32 µM | MIC, S. aureus clinical strain USA200 (S. aureus USA200): >32 µM

CC[C@H](C)[C@H](NC(=O)[C@H](CCCNC(=N)N)NC(=O)[C@H](C)NC(=O)[C@@H](NC(=O)[C@H](CO)NC(=O)[C@@H](NC(=O)[C@@H](NC(=O)[C@H](CCC(N)=O)NC(=O)[C@H](CO)NC(=O)[C@@H](NC(=O)[C@@H](N)Cc1ccccc1)[C@@H](C)CC)[C@@H](C)CC)[C@@H](C)CC)[C@@H](C)O)C(=O)N[C@@H](CC(C)C)C(=O)N[C@@H](CC(C)C)C(N)=O [YZ104]
Antibacterial minimal inhibitory concentration, Acinetobacter baumannii B28‐16 [1]: >16 µM | Antibacterial minimal inhibitory concentration, Pseudomonas aeruginosa E411‐17 [2]: >16 µM | Antibacterial minimal inhibitory concentration, Escherichia coli E423‐17 (Escherichia coli E423‐17): >16 µM | Antibacterial minimal inhibitory concentration, Staphylococcus aureus USA300 LAC ([3]; TSB): >16 µM | Antibacterial minimal inhibitory concentration, Staphylococcus epidermidis 1457 [4]: >16 µM | Antibacterial minimal inhibitory concentration, Klebsiella pneumoniae E406‐17 [5]: >16 µM

CC(=O)NC[C@H]1CN(c2ccc(N3CCOCC3)c(F)c2)C(=O)O1 [Linezolid, linezolid, reference compound]
Membrane permeabilization (propidium iodide fluorescence) [6]: neither nafcillin nor linezolid permeabilized the membranes | Reduction of MRSA counts (CFU) in killing kinetics (S. aureus USA300): 1 log | MIC [3, 12]: 4 µM (≈ 1.35 µg/mL) | MIC [3, 13]: 4 µM (≈ 1.35 µg/mL) | MIC [3, 14]: 4 µM (≈ 1.35 µg/mL) | MIC [3, 15]: 4 to 8 µM (≈ 1.35 to 2.7 µg/mL) | MIC [3, 16]: 4 µM (≈ 1.35 µg/mL) | Membrane depolarization [7]: neither nafcillin nor linezolid was able to | Effect on 24 h preformed biofilms in combination ([8]; in the presence of 2 μM YZ105, XTT): became more effective

CCOc1ccc2ccccc2c1C(=O)N[C@@H]1C(=O)N2[C@@H]1SC(C)(C)[C@@H]2C(=O)O [Nafcillin, nafcillin, reference compound]
Membrane permeabilization (propidium iodide fluorescence) [6]: neither nafcillin nor linezolid permeabilized the membranes | Reduction of MRSA counts (CFU) in killing kinetics (S. aureus USA300): barely reduced bacterial burden | MIC [3, 12]: 0.5 µM (≈ 0.207 µg/mL) | MIC [3, 13]: 1 µM (≈ 0.414 µg/mL) | MIC [3, 14]: 0.5 to 1 µM (≈ 0.207 to 0.414 µg/mL) | MIC [3, 15]: 1 µM (≈ 0.414 µg/mL) | MIC [3, 16]: 1 to 2 µM (≈ 0.414 to 0.829 µg/mL) | Increase of MIC values by serum ([3]; TSB with human serum compared with normal TSB): 4–8 fold | Membrane depolarization [7]: neither nafcillin nor linezolid was able to | MIC ([9]; Staphylococcus aureus, USA300, read-out: MIC, Nafcillin‐resistant USA300): 1020 µM (≈ 424 µg/mL) | Effect on 24 h preformed biofilms ([8]; 24 h treatment in TSB, live cells by XTT at 450 nm, relative to untreated (100%)): did not display a clear effect

FLSKILSTLRILL-NH2 [YZ106]
Antibacterial minimal inhibitory concentration, Acinetobacter baumannii B28‐16 [1]: 8 µM | Antibacterial minimal inhibitory concentration, Pseudomonas aeruginosa E411‐17 [2]: >16 µM | Antibacterial minimal inhibitory concentration, Escherichia coli E423‐17 (Escherichia coli E423‐17): 8 to 16 µM | Antibacterial minimal inhibitory concentration, Staphylococcus aureus USA300 LAC ([3]; TSB): 2 µM | Antibacterial minimal inhibitory concentration, Staphylococcus epidermidis 1457 [4]: 1 to 2 µM | Antibacterial minimal inhibitory concentration, Klebsiella pneumoniae E406‐17 [5]: >16 µM

LL‐37: human cathelicidin LL‐37 (LLGDFFRKSKEKIGKEFKRIVQRIKDFLRNLVPRTES; Antibacterial peptide LL-37; UniProt P49913 134-170, looked up)
Membrane permeabilization (propidium iodide fluorescence) [6]: steady increase in fluorescence with time

FLSQILSTLRILL-NH2 [YZ105]
Antibacterial minimal inhibitory concentration, Acinetobacter baumannii B28‐16 [1]: >16 µM | Antibacterial minimal inhibitory concentration, Pseudomonas aeruginosa E411‐17 [2]: >16 µM | MIC, S. aureus clinical strain USA400 (S. aureus USA400): 1 µM | Antibacterial minimal inhibitory concentration, Escherichia coli E423‐17 (Escherichia coli E423‐17): >16 µM | MIC, S. aureus clinical strain Mu 50 (S. aureus Mu50): 2 µM | MIC against S. aureus USA300, pH 5.5 ([3]; TSB adjusted to pH 5.5): 4–8 μM | MIC against S. aureus USA300, pH 6.8 ([3]; TSB adjusted to pH 6.8): 2 μM | MIC against S. aureus USA300, pH 8 ([3]; TSB adjusted to pH 8.0): <0.5 μM | MIC against S. aureus USA300, 100 mM NaCl ([3]; TSB with 100 mM NaCl added): 2 µM | MIC against S. aureus USA300, 1% serum ([3]; TSB with 1% human serum): 2 µM | MIC against S. aureus USA300, 5% serum ([3]; TSB with 5% human serum): 8 µM | MIC against S. aureus USA300, 10% serum ([3]; TSB with 10% human serum): 8 to 16 µM | MIC against S. aureus USA300, pH 7.4 ([3]; TSB, pH 7.4 (normal condition)): 1–2 μM | MIC, S. aureus clinical strain USA300 ([3]; TSB): 1 µM | Antibacterial minimal inhibitory concentration, Staphylococcus aureus USA300 LAC ([3]; TSB): 1 µM | Antibacterial minimal inhibitory concentration, Staphylococcus epidermidis 1457 [4]: 1 µM | Antibacterial minimal inhibitory concentration, Klebsiella pneumoniae E406‐17 [5]: >16 µM | MIC, Nafcillin‐resistant USA300 ([9]; broth microdilution, TSB): 2 µM | MIC, S. aureus clinical strain Newman (S. aureus Newman): 2 µM | MIC, S. aureus clinical strain USA200 (S. aureus USA200): 1 µM

teixobactin
Activity spectrum [10]: Mainly G+ | MIC [11]: 5 to 250 ng/mL

FLSKILSTLRILF-NH2 [YZ107]
Antibacterial minimal inhibitory concentration, Acinetobacter baumannii B28‐16 [1]: 4 to 8 µM | Antibacterial minimal inhibitory concentration, Pseudomonas aeruginosa E411‐17 [2]: 8 to 16 µM | Antibacterial minimal inhibitory concentration, Escherichia coli E423‐17 (Escherichia coli E423‐17): 8 µM | Antibacterial minimal inhibitory concentration, Staphylococcus aureus USA300 LAC ([3]; TSB): 2 µM | Antibacterial minimal inhibitory concentration, Staphylococcus epidermidis 1457 [4]: 2 µM | Antibacterial minimal inhibitory concentration, Klebsiella pneumoniae E406‐17 [5]: >16 µM

— article PMC9564113 (Peptide Science (Hoboken, N.j.), 2022)
